Measurements pooled from the literature.
Protocols differ between the studies behind these lines.
CTSB: Cathepsin B (CTSB, Homo sapiens, UniProt P07858)
STAT3: Signal transducer and activator of transcription 3 (STAT3, Homo sapiens, UniProt P40763)

CC[C@H](C)[C@H](NC(=O)[C@H](CO)NC(=O)CNC(=O)[C@@H](NC(=O)[C@@H](NC(=O)[C@@H](NC(=O)CN)[C@@H](C)O)C(C)C)[C@@H](C)O)C(=O)N[C@@H](CC(C)C)C(=O)N[C@H](C(=O)N1CCC[C@H]1C(=O)N[C@H](C(=O)N[C@@H](CC(=O)O)C(=O)N[C@@H](Cc1ccc(O)cc1)C(=O)NCC(=O)N[C@H]1CSSC[C@@H](C(=O)N[C@@H](CO)C(=O)N[C@H](C(=O)N[C@@H](C)C(=O)N[C@@H](CCSC)C(=O)N[C@@H](Cc2ccc(O)cc2)C(=O)NCC(=O)NCC(=O)N[C@H](C(=O)N[C@H](C(=O)N[C@@H](CC(=O)O)C(=O)N2CCC[C@H]2C(=O)N[C@H](C(=O)N[C@@H](CCCNC(=N)N)C(=O)N[C@@H](Cc2ccccc2)C(=O)N2CCC[C@H]2C(=O)N[C@@H](CC(N)=O)C(=O)N[C@@H](C)C(=O)N[C@@H](Cc2c[nH]c3ccccc23)C(=O)N[C@@H](CCCNC(=N)N)C(=O)N[C@@H](CCC(=O)O)C(=O)N[C@@H](CC(C)C)C(=O)O)[C@@H](C)CC)[C@@H](C)CC)C(C)C)C(C)C)NC(=O)[C@H](CC(C)C)NC(=O)[C@H](Cc2ccccc2)NC(=O)[C@@H]2CCCN2C(=O)[C@H](CC(N)=O)NC(=O)[C@H](Cc2ccccc2)NC1=O)[C@@H](C)CC)[C@@H](C)O  IC50 (CTSB; enzyme activity, inhibitor): > 200 µM
NC(=O)CC[C@H](NC(=O)[C@@H]1CC[C@@H]2CCN(C(=O)CCCCCC#Cc3cccc4c3CN(C3CCC(=O)NC3=O)C4=O)C[C@H](NC(=O)c3cc4cc(C(=O)P(=O)(O)O)ccc4[nH]3)C(=O)N21)C(=O)NC(c1ccccc1)c1ccccc1 (stereo partly shown)  DC50 (STAT3; protein level, degrader, luciferase): 0.36 to 0.38 µM
CCC(C(=O)Nc1cc(NC2CCNC2)ccc1C)n1cc(Br)cc2nc(SCc3ccc(F)cc3)nc1-2 (stereo not shown)  IC50 (CTSB; enzyme activity, inhibitor): > 100 µM
CC(=O)N[C@H]1Cc2ccc(cc2)OC/C=C/C[C@@H](C(=O)N[C@@H](CCCNC(=N)N)C(=O)c2nc3ccccc3s2)NC(=O)[C@H](CC(C)C)NC1=O  IC50 (Suppressor of tumorigenicity 14 protein (ST14, Homo sapiens, UniProt Q9Y5Y6); enzyme activity, inhibitor, fluorescence; with preincubation): 0.0046 µM
CC(C)C[C@H](NC(=O)[C@H]1O[C@@H]1C(=O)O)C(=O)NCCCCN=C(N)N  IC50 (CTSB; enzyme activity, inhibitor): 0.0052 µM
CCC(C(=O)Nc1cc(NC2CNC2)ccc1C)n1cccc2nc(SCc3ccc(F)cc3)nc1-2 (stereo not shown)  IC50 (CTSB; enzyme activity, inhibitor): > 100 µM
CNC(=O)c1ccc(-c2cnn3ccc(C(=O)N(C)c4ccc(Cl)c(C(=O)O)c4)cc23)cc1  IC50 (ALK tyrosine kinase receptor (ALK, Homo sapiens, UniProt Q9UM73); enzyme activity, inhibitor): > 30 µM
NC(=O)CC[C@H](NC(=O)[C@@H]1CC[C@@H]2CCN(C(=O)CCCCCC#Cc3cccc4c3CN(C3CCC(=O)NC3=O)C4=O)C[C@H](NC(=O)c3cc4cc(C(F)(F)P(=O)(O)O)ccc4[nH]3)C(=O)N21)C(=O)NC(c1ccccc1)c1ccccc1 (stereo partly shown)  DC50 (STAT3; protein level, degrader, luciferase): 0.36 to 0.38 µM
COC(=O)c1cc(N(C)C(=O)c2ccn3ncc(-c4ccc(C(=O)O)cc4)c3c2)ccc1Cl  IC50 (Serine/threonine-protein kinase pim-1 (PIM1, Homo sapiens, UniProt P11309); enzyme activity, inhibitor): 0.0937 µM
Cn1nccc1[C@]1(CNC(=O)c2ccc(F)c(F)c2-c2ccc(C(F)(F)F)cc2)NC(=O)NC1=O  IC50 (CTSB; enzyme activity, inhibitor): > 100 µM
